A selection: hits, their analogues and other compounds. The true share with any hit is near 1.2%.
Lipid droplet – modulators of hepatic lipid droplet formation | hit rate 0.4% among 240,000 | AID 1656 | AML12 mouse hepatocytes, oleate lipid droplets, BODIPY imaging | inhibition, % at 6.5 µM;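 active means lipid droplet intensity inhibited by at least 50%, with more than 500 cells counted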
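Material – mouse AML12 hepatocyte cell line, fixed after treatment · Compound dosing – one dose, 6.5 µM compound · Times – compound with oleate, overnight · Measured by – Image-based BODIPY and DAPI two-channel analysis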
p-CIP stab down – compounds decreasing mouse p/CIP protein stability | Q05BA5 | F442A p/CIP-EGFP cells, EGFP fluorescence, 16 h | decrease of EGFP signal, % at 10 µM | hit rate 0.01% among 290,000;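 active means EGFP signal decrease of at least 30% at 10 µM or well 3 SD below plate mean, unless failing retest; inactive means the rest, including hits failing retest or dose response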
procasp3 activ – activates human procaspase-3. recombinant procaspase-3 D3A, Ac-DEVD-pNA absorbance 405 nm. hit rate 0.11% among 330,000. activation, % at 8.5 µM. AID 463141. P42574;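 active means activation above the mean of all tested compounds plus 3 SD, cut at about 21% in these data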;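 further: 0% = DMSO alone and 100% = DMSO wells spiked with extra 5 µM PC-3 D3A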
Target sequence (P42574 whole entry D9A/D28A/D175A): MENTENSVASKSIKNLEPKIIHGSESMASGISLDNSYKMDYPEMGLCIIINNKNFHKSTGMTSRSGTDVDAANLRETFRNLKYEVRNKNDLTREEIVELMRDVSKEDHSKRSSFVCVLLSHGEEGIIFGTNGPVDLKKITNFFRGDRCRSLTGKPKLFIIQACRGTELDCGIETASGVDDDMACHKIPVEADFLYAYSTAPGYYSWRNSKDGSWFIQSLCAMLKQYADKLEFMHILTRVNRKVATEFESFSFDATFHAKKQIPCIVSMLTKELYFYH
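Test system: Procaspase-3 D3A mutant, all three cleavage aspartates alanine | Dosing: Single dose, 8.5 µM nominal compound, 0.8% DMSO | Schedule: 1 h preincubation, 2 h reaction | Technique: 405 nm absorbance of p-nitroaniline, reads at 0 and 120 min | Repeats: One well per compound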
FXN GAA850 act – increases GAA850 frataxin promoter reporter activity; activation, % at 6 µM; HEK293 lucGAA850 FXN promoter luciferase reporter, 24 h; percent of 10 µM SAHA response; AID 540364; hit rate 0.56% among 360,000;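 active means activation above the average of all compounds screened plus 3 SD, cutoff fixed separately per campaign, cut at about 7.5% in these data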;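 further: 0% = DMSO wells and 100% = 10 µM SAHA wells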
procasp7 counter – counter-screen: procaspase-7 (human) activation. recombinant procaspase-7, Ac-DEVD-pNA absorbance 405 nm; D23A/D198A/D206A triple mutant, cannot self-cleave; scale: DMSO 0, 5 µM enzyme 100. P55210. hit rate 0.093% among 330,000. AID 463210. activation, % at 8.5 µM;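 active means percent activation above the screen-wide mean plus 3 SD, cut at about 25% in these data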
Target sequence (P55210 whole entry D23A/D198A/D206A): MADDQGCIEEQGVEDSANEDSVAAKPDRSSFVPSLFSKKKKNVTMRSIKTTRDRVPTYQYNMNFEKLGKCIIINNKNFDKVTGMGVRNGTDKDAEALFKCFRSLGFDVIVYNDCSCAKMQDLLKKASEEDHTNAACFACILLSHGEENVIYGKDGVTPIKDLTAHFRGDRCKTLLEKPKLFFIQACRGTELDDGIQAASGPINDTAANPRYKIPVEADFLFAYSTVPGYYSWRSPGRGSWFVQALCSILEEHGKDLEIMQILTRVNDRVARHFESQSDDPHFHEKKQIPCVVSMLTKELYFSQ
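Detection: p-Nitroaniline absorbance at 405 nm, read at 0 and 120 min; system: Uncleavable procaspase-7 mutant enzyme; evaluation: % activation from two-timepoint absorbance difference, scaled to controls; times: 1 h enzyme–compound preincubation and 2 h substrate reaction, both 25 °C; buffer or medium: Zinc-free HEPES pH 7.4 with 300 mM NaCl, 0.01% Triton X-100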
Rce1 inhib – blocks yeast Ras-converting enzyme; Q03530; yeast membranes, quenched prenylated peptide cleavage fluorescence; calls only; hit rate 0.27% among 290,000;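 active means fall in fluorescence gain of 50% or more versus controls, with final raw signal at or below 3038400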;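 further: plate controls were neutral control wells for no effect and wells lacking membranes for full effect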
PC3 D3A act – counter-screen: procaspase-3 (human) activation. shares compounds with procasp7 counter. recombinant PC-3 D3A, Ac-DEVD-pNA absorbance 405 nm; aspartates 9, 28, 175 changed to alanine; 100% = enzyme control. activation, % at 8.5 µM. 290 tested, under 10 active;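 active means mean percent activation across triplicates above a set limit taken from the earlier primary procaspase-3 screen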;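 further: 0% = DMSO wells and 100% = DMSO wells with 5 µM added PC-3 D3A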
PC7 dual conf – activates human procaspase-7, confirming dual procaspase activators. AID 493115. 290 tested, under 10 active. activation, % at 8.5 µM. recombinant procaspase-7, Ac-DEVD-pNA absorbance 405 nm; D23A/D198A/D206A mutant that cannot self-cleave. shares compounds with procasp7 counter;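 active means mean activation above a set limit carried over from the earlier primary screen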;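 further: 0% = DMSO only and 100% = DMSO with added 5 µM PC-7 enzyme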
An asterisk follows results filed as active; i = inactive; u = inconclusive; x = no result shown.

SMILES	Lipid droplet	p-CIP stab down	procasp3 activ	FXN GAA850 act	procasp7 counter	Rce1 inhib	PC3 D3A act	PC7 dual conf
COc1ccc(C2C3=C(CC(C)(C)CC3=O)Nc3c2c(=O)n(C)c(=O)n3C)cc1OC (centres undefined)	2	15	6	1	27*	i	-28	-24
Cc1c(C(=O)N/N=C/c2ccc(N(C)C)cc2)[nH]c2ccc(Cl)cc12	u	-1	8	3	35*	i	-31	-28
O=C(Nc1sc2c(c1C(=O)NCC1CCCO1)CCCC2)c1cccs1 (centres undefined)	x	-5	16	6	37*	i	1	-2
CCN(CC)c1ccc(C(=O)OCc2cc(=O)oc3cc(O)ccc23)cc1	x	-3	32*	3	40*	i	0	0
OC[C@@H]1[C@@H](c2ccc(Cl)cc2)C(c2cccc(Cl)c2)=NN1c1ccccc1	x	x	18	-1	0	x	x	x
COc1cc(-n2c(N)c(C(=O)NCc3ccco3)c3nc4ccccc4nc32)cc(OC)c1OC	10	-9	2	1	43*	x	-28	-36
COc1ccc(OC)c(/C=C/C(=O)N2CCN(S(=O)(=O)c3ccc(C)cc3C)CC2)c1	x	x	9	2	32*	x	1	-3
CCOP(=O)(OCC)c1nc(-c2cccc3ccccc23)oc1NCCc1ccc(OC)cc1	-1	-4	22*	4	30*	i	-28	-36
COc1ccccc1N1C(=O)C2C(C(=O)c3ccccc3)=NN(c3ccccc3)C2C1=O (centres undefined)	-25	-26	20	-1	33*	i	26*	18
O=C(NNS(=O)(=O)c1ccccc1)c1cc2cc3ccccc3nc2s1	x	-14	-1	1	7	i	x	x
NNC(=O)c1cccc(COc2ccccc2Br)c1	x	-4	-10	3	0	i	x	x
COc1ccc(C(C(=O)NCc2ccccc2)N(C(=O)c2snc(C(N)=O)c2N)c2ccccc2OC)cc1 (centres undefined)	-1	-16	-23	-2	29*	i	-31	-35
COC(=O)C1=NN(c2ccc(Cl)cc2)C2C(=O)N(c3ccccc3OC)C(=O)C12 (centres undefined)	4	-4	15	2	30*	i	10	7
COC(=O)C1=C(C)NC(C)=C(C(=O)OC)C1c1ccc(OC(=O)c2oc3ccccc3c2C)c(OC)c1	-7	-9	35*	3	81*	i	4	5
COc1cccc(-c2cc3nc(-c4ccccc4)cc(N4CCCC(O)C4)n3n2)c1 (centres undefined)	-11	-3	36*	0	50*	i	-11	-11
O=c1c(-c2nc3ccccc3s2)cccn1Cc1ccc(Cl)cc1	x	-10	123*	3	90*	i	-29	-36
Cc1ccc2ncccc2c1	x	x	0	1	-10	x	x	x
O=C(Nc1cccc(-n2cnnn2)c1)c1ccc(C(F)(F)F)cc1	x	x	8	0	-6	x	x	x
COc1cc(OC)nc(Nc2nc(C(N)Cc3ccc(Cl)cc3)cs2)n1 (centres undefined)	x	x	x	-1	x	x	x	x
Cc1ccc2nc3c(cc2c1)c(NC(=O)c1ccco1)nn3CC(C)C	-16	-10	52*	-1	64*	i	-29	-34
CCOc1ncccc1C(=O)NCC(c1ccccc1)N(C)C (centres undefined)	-29	2	-4	2	8	i	x	x
O=C(Nc1cccnc1)c1sc(Nc2ccccc2)nc1-c1ccccc1	16	-4	10	2	29*	i	6	1
NS(=O)(=O)c1ccc(N2N=C(c3ccccc3)CC2c2ccccc2Cl)cc1 (centres undefined)	x	x	47*	3	80*	x	-28	-35
NC(Cc1ccc(F)cc1)c1csc(Nc2ccc(C(=O)c3ccccc3)cc2)n1 (centres undefined)	x	x	x	-3	x	x	x	x
CC(=O)c1cccc(NC(=O)/C=C/c2ccc([N+](=O)[O-])s2)c1	0	-18	x	7	x	i	x	x
SMILES	Lipid droplet	p-CIP stab down	procasp3 activ	FXN GAA850 act	procasp7 counter	Rce1 inhib	PC3 D3A act	PC7 dual conf
CCOC(=O)CC1C(=O)NCCN1C(=O)c1cc2c(=O)n3ccccc3nc2s1 (centres undefined)	x	-9	0	x	1	u	x	x
CC(C)c1cc(C(=O)Nc2cc(Cl)ccc2O)no1	x	-19	4	7	7	i	x	x
COc1cc(-c2nn3c(C4CCCCC4)nnc3s2)cc(OC)c1OC	x	-16	2	0	4	i	x	x
COc1ccc(-c2c(-c3ccc(C#N)cc3)oc(=O)c3cc(OC)c(OC)cc23)cc1	x	x	15	-1	26*	x	-4	-6
N#Cc1c(N)nc2c(c1-c1ccc3c(c1)OCO3)CCc1ccccc1-2	-2	-2	16	2	30*	i	-30	-34
COC(=O)C1=C(C)NC(=O)NC1c1ccc(N2CCC(c3ccccc3)=N2)cc1 (centres undefined)	5	-22	85*	0	38*	i	-30	-35
COc1cc(C(=O)NCC(=O)NC(C)CCc2ccccc2)cc(OC)c1OC (centres undefined)	4	-19	3	-1	-3	i	x	x
O=C(NCc1ccco1)c1cc2nc(-c3ccc4c(c3)OCO4)cc(C(F)(F)F)n2n1	x	-3	-3	6	-1	i	x	x
CCCCCCc1cc2cc(S(=O)(=O)c3ccc(C)cc3)c(=O)oc2cc1O	-32	-5	86*	-1	31*	i	-29	-35
NC(=O)Cn1cc(/C=N/NC(=O)c2ccc(Cn3cc(Cl)cn3)o2)c(-c2ccccc2)n1	22	-6	x	-1	x	i	x	x
CCCCC(=O)N(C)c1c(CC)nc2c(OCC=C(C)C)cccn12	x	x	x	1	x	x	x	x
CCOc1ccccc1C(=O)N1CCN(c2cccc(Cl)c2)CC1	u	-7	2	-3	1	i	x	x
O=C(Nc1nccs1)c1cnc2sccn2c1=O	x	x	x	4	x	x	x	x
COc1ccc(-c2cc(C(F)(F)F)n3nc(C(=O)NCc4ccco4)cc3n2)cc1	x	-1	60*	0	42*	i	-30	-37

Screening results as filed in PubChem.
